Results on five compounds are retold here after ChEMBL document CHEMBL3739303, “Targeting the Src Homology 2 (SH2) Domain of Signal Transducer and Activator of Transcription 6 (STAT6) with Cell-Permeable, Phosphatase-Stable Phosphopeptide Mimics Potently Inhibits Tyr641 Phosphorylation and Transcriptional Activity” (J Med Chem, 2015).

For orientation: inhibition means how much of the control response was suppressed.

The target in series [1] is T1, Signal transducer and activator of transcription 6 (Homo sapiens) (UniProt P42226).
T1 sequence (whole entry): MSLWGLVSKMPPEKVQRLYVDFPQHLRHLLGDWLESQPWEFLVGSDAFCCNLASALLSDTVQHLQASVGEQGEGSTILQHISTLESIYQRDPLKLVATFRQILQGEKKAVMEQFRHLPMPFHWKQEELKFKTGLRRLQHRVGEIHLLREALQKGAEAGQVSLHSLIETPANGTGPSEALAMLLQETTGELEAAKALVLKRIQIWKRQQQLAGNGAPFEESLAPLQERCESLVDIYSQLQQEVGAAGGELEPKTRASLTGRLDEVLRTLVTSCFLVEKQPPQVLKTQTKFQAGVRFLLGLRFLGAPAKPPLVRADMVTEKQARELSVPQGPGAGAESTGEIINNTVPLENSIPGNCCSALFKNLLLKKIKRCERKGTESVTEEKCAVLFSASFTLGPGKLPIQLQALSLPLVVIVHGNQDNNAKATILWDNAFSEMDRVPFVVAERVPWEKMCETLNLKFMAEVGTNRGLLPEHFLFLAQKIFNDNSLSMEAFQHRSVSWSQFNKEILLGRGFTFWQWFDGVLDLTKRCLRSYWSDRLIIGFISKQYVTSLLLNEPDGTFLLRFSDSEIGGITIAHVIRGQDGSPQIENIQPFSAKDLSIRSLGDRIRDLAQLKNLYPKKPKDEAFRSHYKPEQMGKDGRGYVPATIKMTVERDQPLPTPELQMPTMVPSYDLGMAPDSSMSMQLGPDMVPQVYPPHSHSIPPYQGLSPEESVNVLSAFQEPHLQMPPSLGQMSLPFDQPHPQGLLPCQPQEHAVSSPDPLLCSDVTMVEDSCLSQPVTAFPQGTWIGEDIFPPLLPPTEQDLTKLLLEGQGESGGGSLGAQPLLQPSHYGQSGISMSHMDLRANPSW
As to the kind of experiment: Inhibition of IL4-induced STAT6 phosphorylation at tyrosine 641 in human Beas-2B cells at 100 to 500 nM incubated for 2 hrs followed by stimulation with IL4 for 1 hr by Western blot assay. Format: cell-based. The procedure, abridged: (§1)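 Beas-2B seeded at 3.0 × 10^5 cells/well the day before; prodrugs from DMSO stocks added to final concentrations for 2 h, then IL-4 (2 ng/mL) for 1 h. PBS-washed cells lysed with PMSF, protein by modified Lowry; blots blocked in 3% BSA/TBST, probed for pSTAT6 (Tyr641), stripped and reprobed for total STAT6; ECL on X-ray film.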
(A western blot detects proteins with antibodies after separation by electrophoresis.)

Series [2] is described as follows: Cytotoxicity against human BEAS2B cells assessed as cell viability at <=1 uM after 72 hrs by MTS assay. Format: cell-based. The settings on record: beas-2b. The procedure, abridged:
(§2)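 Beas-2B seeded at 2000 cells/well; 10 mM DMSO stocks serially diluted in DMSO and equal amounts added to cultures; 72 h at 37 °C; medium replaced by 1:5 MTS/PBS, 1 h further incubation; viable cells read as optical density at 490 nm.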

For series [3], the target named is T1, Signal transducer and activator of transcription 6 (Homo sapiens). As to the kind of experiment: Inhibition of IL4-induced STAT6 phosphorylation in human MDA-MB-468 cells at 0.1 to 5 uM incubated for 2 hrs followed by stimulation with IL4 for 1 hr by Western blot assay. Format: cell-based. The method, boiled down: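 MDA-MB-468 breast cancer cells serum-starved, treated with prodrugs, then IL-4 stimulated; pSTAT6 read by Western blot.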

The target in series [4] is T2, Signal transducer and activator of transcription 1 (Mus musculus) (UniProt P42225).
T2 sequence (whole entry): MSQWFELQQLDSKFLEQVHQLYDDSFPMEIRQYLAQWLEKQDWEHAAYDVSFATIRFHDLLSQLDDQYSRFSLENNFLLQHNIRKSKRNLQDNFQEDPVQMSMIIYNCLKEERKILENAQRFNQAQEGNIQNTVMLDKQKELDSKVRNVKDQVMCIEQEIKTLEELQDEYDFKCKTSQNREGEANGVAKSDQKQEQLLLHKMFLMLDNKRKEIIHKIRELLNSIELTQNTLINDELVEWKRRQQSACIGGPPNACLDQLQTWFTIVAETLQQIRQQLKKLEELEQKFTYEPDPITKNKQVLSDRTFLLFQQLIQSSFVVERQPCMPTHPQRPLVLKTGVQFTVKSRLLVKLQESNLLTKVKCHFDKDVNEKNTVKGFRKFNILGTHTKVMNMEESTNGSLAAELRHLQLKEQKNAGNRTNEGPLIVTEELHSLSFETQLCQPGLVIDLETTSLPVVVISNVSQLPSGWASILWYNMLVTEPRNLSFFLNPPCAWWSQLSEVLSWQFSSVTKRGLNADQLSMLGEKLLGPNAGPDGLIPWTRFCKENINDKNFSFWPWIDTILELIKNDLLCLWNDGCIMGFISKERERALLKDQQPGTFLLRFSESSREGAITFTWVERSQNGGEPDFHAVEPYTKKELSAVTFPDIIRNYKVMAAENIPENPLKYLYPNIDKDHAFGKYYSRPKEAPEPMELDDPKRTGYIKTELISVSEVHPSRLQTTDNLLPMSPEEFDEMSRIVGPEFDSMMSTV
As to the kind of experiment: Inhibition of IL6-induced STAT1 phosphorylation at Y701 in CD4+ T lymphocytes isolated from C57BL/6J mouse preincubated for 2 hrs followed by activation with plate-bound anti-CD3/anti-CD28 and IL6 for 15 mins by Western blot analysis. Format: cell-based. The procedure, abridged:
(§3)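 CD4+ T cells from C57BL/6J mice, sorted by AutoMACS; activated 15 min with plate-bound anti-CD3 and/or anti-CD28 with IL-2, IL-6 or IL-4; lysed with protease inhibitors plus 10 mM NaF and 1 mM Na3VO4; Bradford-normalised immunoblots for pSTAT1 (Tyr701), pSTAT5 (Tyr694), pSTAT6 (Tyr641) and total STATs.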

The species named for a further series is Mus musculus. Briefly: Inhibition of IL2-induced STAT5 phosphorylation at Y694 in CD4+ T lymphocytes isolated from C57BL/6J mouse at 0.5 to 5 uM preincubated for 2 hrs followed by activation with plate-bound anti-CD3/anti-CD28 and IL2 for 15 mins by Western blot analysis. Format: cell-based. The method, boiled down: as §3
Series [5] addresses T3, Signal transducer and transcription activator 6 (Mus musculus) (UniProt P52633).
T3 sequence (whole entry): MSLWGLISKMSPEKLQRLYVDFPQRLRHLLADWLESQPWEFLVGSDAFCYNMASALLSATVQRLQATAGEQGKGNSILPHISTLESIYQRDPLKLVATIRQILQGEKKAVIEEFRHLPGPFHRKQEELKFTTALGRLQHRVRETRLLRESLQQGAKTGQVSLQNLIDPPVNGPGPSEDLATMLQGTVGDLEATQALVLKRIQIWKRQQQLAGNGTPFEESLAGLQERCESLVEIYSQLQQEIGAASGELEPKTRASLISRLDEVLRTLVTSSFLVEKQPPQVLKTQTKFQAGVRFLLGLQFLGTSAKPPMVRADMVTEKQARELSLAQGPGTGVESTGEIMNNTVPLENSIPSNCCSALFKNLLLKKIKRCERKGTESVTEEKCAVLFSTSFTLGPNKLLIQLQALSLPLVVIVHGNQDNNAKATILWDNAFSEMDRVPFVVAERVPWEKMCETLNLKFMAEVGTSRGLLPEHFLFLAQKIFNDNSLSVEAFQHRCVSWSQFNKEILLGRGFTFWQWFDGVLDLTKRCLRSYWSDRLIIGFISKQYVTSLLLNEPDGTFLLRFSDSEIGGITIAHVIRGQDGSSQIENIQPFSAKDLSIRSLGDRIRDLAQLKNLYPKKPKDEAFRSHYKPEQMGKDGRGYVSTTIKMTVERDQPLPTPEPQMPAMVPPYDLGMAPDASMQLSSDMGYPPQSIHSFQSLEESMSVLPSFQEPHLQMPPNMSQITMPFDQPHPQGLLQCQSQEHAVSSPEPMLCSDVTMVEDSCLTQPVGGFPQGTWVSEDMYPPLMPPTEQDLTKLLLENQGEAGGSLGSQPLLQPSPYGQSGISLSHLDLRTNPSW
As to the kind of experiment: Inhibition of IL4-induced STAT6 phosphorylation at Y641 in CD4+ T lymphocytes isolated from C57BL/6J mouse preincubated for 2 hrs followed by activation with plate-bound anti-CD3/anti-CD28 and IL4 for 15 mins by Western blot analysis. Format: cell-based. The procedure, abridged:
as §3

Series [6] deals with Signal transducer and activator of transcription 3 (Mus musculus) (UniProt P42227). Briefly: Inhibition of IL6-induced STAT3 phosphorylation at S727 in CD4+ T lymphocytes isolated from C57BL/6J mouse preincubated for 2 hrs followed by activation with plate-bound anti-CD3/anti-CD28 for 15 mins by Western blot analysis.
Sequence of Signal transducer and activator of transcription 3 (Mus musculus) (P42227 whole entry, the tested form may be a part): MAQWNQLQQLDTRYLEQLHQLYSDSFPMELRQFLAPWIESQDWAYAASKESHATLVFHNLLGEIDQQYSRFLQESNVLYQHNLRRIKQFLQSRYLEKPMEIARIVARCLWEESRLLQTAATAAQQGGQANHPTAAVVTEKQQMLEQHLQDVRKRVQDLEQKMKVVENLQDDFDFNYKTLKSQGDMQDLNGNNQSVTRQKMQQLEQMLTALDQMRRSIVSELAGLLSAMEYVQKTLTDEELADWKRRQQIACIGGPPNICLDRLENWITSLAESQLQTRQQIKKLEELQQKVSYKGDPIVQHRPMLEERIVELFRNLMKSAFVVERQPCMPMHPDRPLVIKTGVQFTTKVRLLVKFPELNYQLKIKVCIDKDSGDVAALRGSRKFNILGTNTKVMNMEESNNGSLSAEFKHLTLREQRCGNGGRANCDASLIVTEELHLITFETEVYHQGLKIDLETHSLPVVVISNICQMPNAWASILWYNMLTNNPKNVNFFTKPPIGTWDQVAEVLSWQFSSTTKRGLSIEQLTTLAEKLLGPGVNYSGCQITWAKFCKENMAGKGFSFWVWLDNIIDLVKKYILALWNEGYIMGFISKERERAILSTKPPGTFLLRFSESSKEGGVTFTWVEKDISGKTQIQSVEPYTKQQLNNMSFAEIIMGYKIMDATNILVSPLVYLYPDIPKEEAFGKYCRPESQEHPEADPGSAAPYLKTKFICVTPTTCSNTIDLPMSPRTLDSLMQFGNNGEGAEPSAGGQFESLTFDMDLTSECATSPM
In series [7] the target is T1, Signal transducer and activator of transcription 6 (Homo sapiens). Briefly: Inhibition of IL-13-stimulated STAT6 SH2 domain phosphorylation in human Beas-2B cells assessed as inhibition of CCL26 mRNA expression preincubated for 2 hrs followed by stimulation with IL-13 for 24 hrs by RT-PCR analysis.
Series [8] shares this target. As to the kind of experiment: Inhibition of IL-13-stimulated STAT6 SH2 domain phosphorylation in human Beas-2B cells assessed as inhibition of CCL26 mRNA expression at 100 nM preincubated for 2 hrs followed by stimulation with IL-13 for 24 hrs by RT-PCR analysis relative to control.
For series [9] the target is unchanged. As to the kind of experiment: Inhibition of IL4-induced STAT6 phosphorylation at tyrosine 641 in human Beas-2B cells at 0.05 to 5 uM incubated for 2 hrs followed by stimulation with IL4 for 1 hr by Western blot assay. Format: cell-based. The method, boiled down: as §1
Series [10] concerns the target RAC-alpha serine/threonine-protein kinase (Homo sapiens) (UniProt P31749). As to the kind of experiment: Inhibition of EGF-induced AKT phosphorylation at S473 in human MDA-MB-468 cells at 100 nM incubated for 2 hrs followed by stimulation with EGF for 1 hr by Western blot assay. Format: cell-based.
Series [11] can be described thus: Cytotoxicity against human BEAS2B cells assessed as cell viability after 72 hrs by MTS assay. Format: cell-based. Particulars: beas-2b. The method, boiled down:
as §2
For orientation: Formazan colour is commonly taken as a measure of viable cells.

Series [12] deals with T1, Signal transducer and activator of transcription 6 (Homo sapiens). Briefly: Inhibition of IL4-induced STAT6 phosphorylation at tyrosine 641 in human Beas-2B cells at 50 to 100 nM incubated for 2 hrs followed by stimulation with IL4 for 1 hr by Western blot assay. Format: cell-based. The method, boiled down:
as §1

Series [13] deals with RAC-alpha serine/threonine-protein kinase (Homo sapiens) (UniProt P31749). Briefly: Inhibition of EGF-induced AKT phosphorylation at S473 in human MDA-MB-468 cells at 5 uM incubated for 2 hrs followed by stimulation with EGF for 1 hr by Western blot assay. Format: cell-based.
Sequence of RAC-alpha serine/threonine-protein kinase (Homo sapiens) (P31749 whole entry): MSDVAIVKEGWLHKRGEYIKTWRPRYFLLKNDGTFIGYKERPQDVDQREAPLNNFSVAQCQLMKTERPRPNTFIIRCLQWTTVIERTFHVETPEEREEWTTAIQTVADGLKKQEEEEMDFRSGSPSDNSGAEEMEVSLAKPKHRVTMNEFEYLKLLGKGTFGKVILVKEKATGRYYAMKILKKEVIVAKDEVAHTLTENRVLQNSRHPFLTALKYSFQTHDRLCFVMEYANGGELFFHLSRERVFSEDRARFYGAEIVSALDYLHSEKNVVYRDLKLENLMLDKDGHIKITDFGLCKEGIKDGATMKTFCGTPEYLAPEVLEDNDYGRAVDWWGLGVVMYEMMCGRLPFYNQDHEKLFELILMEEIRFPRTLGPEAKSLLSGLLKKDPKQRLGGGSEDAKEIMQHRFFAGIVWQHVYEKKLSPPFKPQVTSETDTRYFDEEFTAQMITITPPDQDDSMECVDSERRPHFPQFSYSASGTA
For series [14], the target named is T1, Signal transducer and activator of transcription 6 (Homo sapiens). Briefly: Inhibition of IL4-stimulated STAT6 phosphorylation at tyrosine 641 in human Beas-2B cells at 0.025 to 5 uM incubated for 2 hrs followed by stimulation with IL4 for 1 hr by Western blot assay. Format: cell-based. The method, boiled down: as §1

The source made the active and inactive calls. No cut-off for these calls is given here.

Take `CC(C)(C)C(=O)OCOP(=O)(OCOC(=O)C(C)(C)C)C(F)(F)c1ccc(/C=C/C(=O)N[C@H](C(=O)N2CCC[C@H]2C(=O)N(c2ccccc2)c2ccccc2)C(C)(C)C)cc1`: the inhibition result (in series [1]; in series [3]; in the series filed under Mus musculus; in series [5]) was “Active” in each case. The Activity result in [2] was “Non-toxic”. The inhibition entry in [4] and in [6] was “inactive” each time.
As to `CC(C)(C)C(=O)OCOP(=O)(OCOC(=O)C(C)(C)C)C(F)(F)c1ccc(/C=C/C(=O)N[C@H](C(=O)N2CCC[C@H]2C(=O)N(c2ccccc2)c2ccc(I)cc2)C(C)(C)C)cc1`, the inhibition entry in series [4], in [5] and in series [6] was “inactive” each time. For the same compound, the inhibition result in series [7] is “Dose-dependent effect”; in [8], above 50%.
In the case of `CC(C)(C)C(=O)OCOP(=O)(OCOC(=O)C(C)(C)C)C(F)(F)c1ccc(/C=C/C(=O)N[C@H](C(=O)N2CCC[C@H]2C(=O)Nc2ccccc2)C(C)(C)C)cc1`, the inhibition entry in [9], in series [10] and in [5] was “Active” in each case. Moreover, the inhibition result (in series [4]; in the series listed under Mus musculus; in series [6]) was “inactive” each time. Besides, in series [11], the Activity result is “Toxic”.
On to `CN(C(=O)[C@@H]1CCCN1C(=O)[C@@H](NC(=O)/C=C/c1ccc(C(F)(F)P(=O)(OCOC(=O)C(C)(C)C)OCOC(=O)C(C)(C)C)cc1)C(C)(C)C)c1ccccc1`, for which the inhibition result (in [12]; in [3]; in series [13]; in the series listed under Mus musculus; in series [5]) was “Active” each time. Moreover, the Activity entry in series [2] and in series [11] was “Non-toxic” in each case. Further, the inhibition entry in [4] and in series [6] was “inactive” throughout.
Regarding `C/C(=C\C(=O)N[C@H](C(=O)N1CCC[C@H]1C(=O)N(C)C1CCCCC1)C(C)(C)C)c1ccc(C(F)(F)P(=O)(OCOC(=O)C(C)(C)C)OCOC(=O)C(C)(C)C)cc1`, the inhibition entry in series [4] and in series [6] was “inactive” each time. Further, the inhibition result (in the series filed under Mus musculus; in series [5]; in [14]) was “Active” in each case. Moreover, in series [11], the Activity entry was “Non-toxic”.
